Assay results from ChEMBL document CHEMBL1165860, “Synthesis and potential cytotoxic activity of new phenanthrylphenol-pyrrolobenzodiazepines” (2010).
Calls of active or inactive are those of the source. No cut-off for these calls is given here.

Assays:
EKVX = assay: Growth inhibition of human EKVX cells after 24 hrs by MTT assay; assay type: functional
NCI-H322M = assay: Growth inhibition of human NCI-H322M cells after 24 hrs by MTT assay; assay type: functional
MCF7 [1] = assay: Induction of apoptosis in human MCF7 cells assessed as increase of caspase 9 activation at 4 uM after 1 hr by fluorimetry based assay; assay type: functional, cell-based
[2] = Growth inhibition of human […] cells after 24 hrs by MTT assay; assay type: functional
COLO 205 = assay: Growth inhibition of human COLO205 cells after 24 hrs by MTT assay; assay type: functional; conditions: COLO 205, 24 h
MCF7 [3] = assay: Cytotoxicity against human MCF7 cells at 4 uM after 24 hrs by MTT assay relative to control; assay type: functional, cell-based
Outline: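 MCF-7 cells were seeded at 10,000 cells/well in DMEM with 10% fetal calf serum. They were exposed to 0.5, 1, 2 and 4 µM for 24 h. MTT reduction to formazan was read at 570 nm, with untreated controls taken as 100% viability. DMSO-treated cells served as an additional control.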

SK-OV-3 = assay: Growth inhibition of human SKOV3 cells after 24 hrs by MTT assay; assay type: functional; conditions: SK-OV-3, 24 h
SF-539 = assay: Growth inhibition of human SF539 cells after 24 hrs by MTT assay; assay type: functional; conditions: SF-539, 24 h
HCT-15 = assay: Growth inhibition of human HCT15 cells after 24 hrs by MTT assay; assay type: functional; conditions: HCT-15, 24 h
MCF7 [4] = assay: Cell cycle arrest in human MCF7 cells assessed as accumulation at G1 phase at 4 uM after 24 hrs using propidium iodide staining by flow cytometry; assay type: functional
Outline: (§1)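 MCF-7 cells were grown in DMEM with 10% fetal calf serum, penicillin and streptomycin, at 37 °C in 5% CO2. They were treated for 24 h at 2 and 4 µM, with DMSO-treated cells as controls. Cells were trypsinised, fixed in ice-cold 70% ethanol at 4 °C for 30 min, and RNaseA-treated at 37 °C for 30 min. Phases were read by flow cytometry.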

KM12 = assay: Growth inhibition of human KM12 cells after 24 hrs by MTT assay; assay type: functional; conditions: KM12, 24 h
TK-10 = assay: Growth inhibition of human TK10 cells after 24 hrs by MTT assay; assay type: functional; conditions: TK-10, 24 h
HT-29 = assay: Growth inhibition of human HT-29 cells after 24 hrs by MTT assay; assay type: functional; conditions: HT-29, 24 h
DU-145 = assay: Growth inhibition of human DU145 cells after 24 hrs by MTT assay; assay type: functional; conditions: DU-145, 24 h
NCI-H460 = assay: Growth inhibition of human NCI-H460 cells after 24 hrs by MTT assay; assay type: functional; conditions: NCI-H460, 24 h
UO-31 = assay: Growth inhibition of human UO31 cells after 24 hrs by MTT assay; assay type: functional; conditions: UO-31, 24 h
SW-620 = assay: Growth inhibition of human SW620 cells after 24 hrs by MTT assay; assay type: functional; conditions: SW-620, 24 h
A498 = assay: Growth inhibition of human A498 cells after 24 hrs by MTT assay; assay type: functional; conditions: A498, 24 h
SK-MEL-2 = assay: Growth inhibition of human SK-MEL-2 cells after 24 hrs by MTT assay; assay type: functional; conditions: SK-MEL-2, 24 h
K562 = assay: Growth inhibition of human K562 cells after 24 hrs by MTT assay; assay type: functional; conditions: K562, 24 h
IGROV-1 = assay: Growth inhibition of human IGROV1 cells after 24 hrs by MTT assay; assay type: functional; conditions: IGROV-1, 24 h
UACC-62 = assay: Growth inhibition of human UACC62 cells after 24 hrs by MTT assay; assay type: functional; conditions: UACC-62, 24 h
MCF7 [5] = assay: Induction of apoptosis in human MCF7 cells assessed as increase of caspase 8 activation at 2 uM after 1 hr by […] method; assay type: functional, cell-based
Outline: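 Colorimetric caspase-8 kit on lysates of treated MCF-7 cells. The IETD-pNA substrate was incubated with cell lysate at 37 °C for 1 h, and absorbance was read at 405 nm. Untreated cells served as the control.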

OVCAR-5 = assay: Growth inhibition of human OVCAR5 cells after 24 hrs by MTT assay; assay type: functional; conditions: OVCAR-5, 24 h
MCF7 [6] = assay: Cell cycle arrest in human MCF7 cells assessed as accumulation at G2/M phase at 2 uM after 24 hrs using propidium iodide staining by flow cytometry; assay type: functional; outline: as §1
HCC 2998 = assay: Growth inhibition of human HCC2998 cells after 24 hrs by MTT assay; assay type: functional; conditions: HCC 2998, 24 h
HOP-62 = assay: Growth inhibition of human HOP62 cells after 24 hrs by MTT assay; assay type: functional; conditions: HOP-62, 24 h
MCF7 [7] = assay: Cell cycle arrest in human MCF7 cells assessed as accumulation at G2/M phase at 4 uM after 24 hrs using propidium iodide staining by flow cytometry; assay type: functional; outline: as §1
CCRF-CEM = assay: Growth inhibition of human CCRF-CEM cells after 24 hrs by MTT assay; assay type: functional
U-251 = assay: Growth inhibition of human U251 cells after 24 hrs by MTT assay; assay type: functional; conditions: U-251, 24 h
MCF7 [8] = assay: Increase of PARP cleavage in human MCF7 cells at 2 uM after 24 hrs by Western blot analysis; assay type: functional, cell-based
Outline: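 MCF-7 cells were grown in DMEM with 10% FCS and penicillin/streptomycin at 37 °C in 5% CO2, then treated for 24 h. Cells were lysed in ice-cold RIPA buffer with protease inhibitors and NaF. Protein was measured by Bradford assay, and 30 µg per lane was run on 12% SDS-PAGE and transferred to PVDF. Antibody steps: primary at 4 °C overnight, HRP secondary 1:2000, chemiluminescent detection.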

MDA-MB-435 = assay: Growth inhibition of human MDA-MB-435 cells after 24 hrs by MTT assay; assay type: functional; conditions: MDA-MB-435, 24 h
MCF7 [9] = assay: Cell cycle arrest in human MCF7 cells assessed as accumulation at S phase at 2 uM after 24 hrs using propidium iodide staining by flow cytometry; assay type: functional; outline: as §1
RXF 393 = assay: Growth inhibition of human RXF393 cells after 24 hrs by MTT assay; assay type: functional; conditions: RXF 393, 24 h
UACC-257 = assay: Growth inhibition of human UACC257 cells after 24 hrs by MTT assay; assay type: functional; conditions: UACC-257, 24 h
MCF7 [10] = assay: Cell cycle arrest in human MCF7 cells assessed as accumulation at G0 phase after 24 hrs using propidium iodide staining by flow cytometry; assay type: functional, cell-based; outline: as §1
OVCAR-3 = assay: Growth inhibition of human OVCAR-3 cells after 24 hrs by MTT assay; assay type: functional; conditions: OVCAR-3, 24 h
OVCAR-4 = assay: Growth inhibition of human OVCAR4 cells after 24 hrs by MTT assay; assay type: functional; conditions: OVCAR-4, 24 h

Which GI50 (EKVX) does the source give for `COc1cc2c(cc1OCCCOc1ccc(-c3cc4ccccc4c4ccccc34)cc1)N=C[C@@H]1CCCN1C2=O` here?
Its GI50 is 1050 nM.

And the GI50 (NCI-H322M)?
Its GI50 is 1590 nM.

And the Activity (MCF7 [1])?
The Activity was “Active”.

And the GI50 [2]?
Its GI50 is 190 nM.

What about the GI50 (COLO 205) of the same compound?
The GI50 was 1190 nM.

And the Activity (MCF7 [3])?
The Activity was “Active”.

What about the GI50 (SK-OV-3) of the same compound?
The GI50 was 1560 nM.

What about the GI50 (SF-539) of the same compound?
The GI50 was 1760 nM.

What about the GI50 (HCT-15) of the same compound?
The GI50 was 1180 nM.

What about the Activity (MCF7 [4]) of the same compound?
Its Activity is 75.33%.

What about the GI50 (KM12) of the same compound?
The GI50 was 780 nM.

And the GI50 (TK-10)?
Its GI50 is 600 nM.

What about the GI50 (HT-29) of the same compound?
Its GI50 is 890 nM.

And the GI50 (DU-145)?
Its GI50 is 400 nM.

What about the GI50 (NCI-H460) of the same compound?
The GI50 was 1040 nM.

What about the GI50 (UO-31) of the same compound?
Its GI50 is 160 nM.

And the GI50 (SW-620)?
The GI50 was 510 nM.

And the GI50 (A498)?
Its GI50 is 690 nM.

And the GI50 (SK-MEL-2)?
The GI50 was 40 nM.

What about the GI50 (K562) of the same compound?
Its GI50 is 270 nM.

What about the GI50 (IGROV-1) of the same compound?
The GI50 was 120 nM.

What about the GI50 (UACC-62) of the same compound?
The GI50 was 630 nM.

And the Activity (MCF7 [5])?
The Activity was “Active”.

What about the GI50 (OVCAR-5) of the same compound?
Its GI50 is 1200 nM.

And the Activity (MCF7 [6])?
Its Activity is 10.7%.

And the GI50 (HCC 2998)?
The GI50 was 1210 nM.

And the GI50 (HOP-62)?
Its GI50 is 1000 nM.

And the Activity (MCF7 [7])?
Its Activity is 3.94%.

And the GI50 (CCRF-CEM)?
Its GI50 is 130 nM.

And the GI50 (U-251)?
The GI50 was 910 nM.

And the Activity (MCF7 [8])?
The Activity was “Active”.

What about the GI50 (MDA-MB-435) of the same compound?
The GI50 was 240 nM.

And the Activity (MCF7 [9])?
The Activity was 17.29%.

And the GI50 (RXF 393)?
Its GI50 is 240 nM.

What about the GI50 (UACC-257) of the same compound?
Its GI50 is 1360 nM.

What about the Activity (MCF7 [10]) of the same compound?
Its Activity is “Dose-dependent effect”.

What about the GI50 (OVCAR-3) of the same compound?
Its GI50 is 250 nM.

What about the GI50 (OVCAR-4) of the same compound?
Its GI50 is 580 nM.
